The record followed here is ChEMBL document CHEMBL1138921, “Discovery of 3,5-bis(trifluoromethyl)benzyl L-arylglycinamide based potent CCR2 antagonists” (Bioorg Med Chem Lett, 2006).

The target in test [1] is T1, C-C chemokine receptor type 2 (Homo sapiens, UniProt P41597). Nature of the test: Displacement of [125I]MCP1 from human CCR2 expressed in CHO cells at 1 uM. It counts as cell-based. In outline:
(§1)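 Competition binding: CHO cells stably expressing human CCR2b (5 × 10⁴) incubated with ¹²⁵I-hMCP-1 (20–50 pM) plus varied unlabeled competitor, 60 min, room temperature, in 50 mM HEPES, 5 mM MgCl₂, 1 mM CaCl₂, pH 7.4. Ended by filtration through polyethyleneimine-soaked GF/B filters, washed with 25 mM HEPES pH 7.5/500 mM NaCl. Values given as IC₅₀ or % inhibition at 1 µM.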
Target sequence in this assay (P41597 whole entry, looked up): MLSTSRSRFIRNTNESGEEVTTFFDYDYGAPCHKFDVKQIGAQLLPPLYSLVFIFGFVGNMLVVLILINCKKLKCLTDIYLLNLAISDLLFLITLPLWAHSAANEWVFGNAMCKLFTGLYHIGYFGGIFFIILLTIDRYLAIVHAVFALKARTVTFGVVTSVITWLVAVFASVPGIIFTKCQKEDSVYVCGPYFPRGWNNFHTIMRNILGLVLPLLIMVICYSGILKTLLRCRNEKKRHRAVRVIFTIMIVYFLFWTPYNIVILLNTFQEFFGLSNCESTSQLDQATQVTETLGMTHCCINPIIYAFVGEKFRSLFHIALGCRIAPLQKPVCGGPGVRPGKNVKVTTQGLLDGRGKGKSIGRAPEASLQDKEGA

Test [2] deals with T1, C-C chemokine receptor type 2. The test can be described thus: Displacement of [125I]MCP1 from human CCR2 expressed in CHO cells. It counts as cell-based. The procedure, abridged:
as §1
On the technique in general: In a radioligand displacement assay an active substance lowers the binding of a labelled ligand.

Test [3] relates to Monocyte. Nature of the test: Inhibition of MCP1-induced chemotaxis of human monocytes. It counts as functional, cell-based. The procedure, abridged:
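Human monocytes loaded with Calcein-AM in Hanks' buffer with 0.01% BSA, 37 °C, 30 min, then washed and resuspended in phenol red-free RPMI 1640 with 0.01% BSA. Migration toward MCP-1 measured in disposable 96-well chemotaxis plates (5.7 mm diameter wells), 1.5 × 10⁵ cells/well.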

Test [4] addresses Substance-P receptor (Homo sapiens, UniProt P25103). The test can be described thus: Binding affinity to human NK1 receptor.

The structures appear in SMILES notation. pIC50, pKi: −log10 of the molar value.

Substance-P receptor, sequence (P25103 whole entry): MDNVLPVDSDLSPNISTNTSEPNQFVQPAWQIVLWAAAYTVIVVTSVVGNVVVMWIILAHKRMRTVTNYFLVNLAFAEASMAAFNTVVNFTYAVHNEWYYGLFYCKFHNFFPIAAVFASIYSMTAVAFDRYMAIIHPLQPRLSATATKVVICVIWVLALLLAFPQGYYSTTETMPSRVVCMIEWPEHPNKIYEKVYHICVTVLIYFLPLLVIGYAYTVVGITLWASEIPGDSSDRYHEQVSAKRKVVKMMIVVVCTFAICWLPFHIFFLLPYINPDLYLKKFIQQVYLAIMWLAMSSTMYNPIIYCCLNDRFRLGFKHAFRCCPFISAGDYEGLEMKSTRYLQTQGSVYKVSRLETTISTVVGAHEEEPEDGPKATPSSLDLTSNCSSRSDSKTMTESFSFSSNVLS

The term inhibition denotes the share of the control response that was lost under treatment. A high value points to strong suppression. In test [1], `O=C(NCc1cc(C(F)(F)F)cc(C(F)(F)F)c1)[C@@H](NCCCN1CCCCC1)c1ccccc1` had an inhibition of 26%.

For `CN(C)CCNC(C(=O)NCc1cc(C(F)(F)F)cc(C(F)(F)F)c1)c1cccc(Br)c1` (centres undefined), the inhibition in test [1] is 17%. Molecule `CN(C)CCN[C@@H](Cc1ccc(F)cc1)C(=O)NCc1cc(C(F)(F)F)cc(C(F)(F)F)c1` yielded an inhibition in test [1] of 1%. The term pIC50 denotes the IC50 on a negative log10 scale, so that one unit is a factor of ten. Read a low pIC50 as a high IC50. In turn, `CN(C)CCNC(C(=O)NCc1cc(C(F)(F)F)cc(C(F)(F)F)c1)c1ccc(Cl)cc1` (centres undefined) had a pIC50 in test [2] of 5.96. `CN(C)CCN[C@@H](C(=O)NCc1cc(C(F)(F)F)cc(C(F)(F)F)c1)c1ccc(F)cc1` displayed an inhibition in test [1] of 8%.

In test [2], `O=C(NCc1cc(C(F)(F)F)cc(C(F)(F)F)c1)C(NCCN1CCCC1)c1ccccc1` (centres undefined) showed a pIC50 of 6.28.

Molecule `CN(C)CCN[C@H](CNC(=O)c1cc(C(F)(F)F)cc(C(F)(F)F)c1)c1ccccc1` had an inhibition in test [1] of 0%. Regarding `CN(C)CCN[C@H](COCc1cc(C(F)(F)F)cc(C(F)(F)F)c1)c1ccccc1`, the inhibition in test [1] turned out to be 6%.

`CC(C)CCNC(C(=O)NCc1cc(C(F)(F)F)cc(C(F)(F)F)c1)c1ccccc1` (centres undefined) had an inhibition in test [1] of 0%. In the case of `NCCNC(C(=O)NCc1cc(C(F)(F)F)cc(C(F)(F)F)c1)c1ccccc1` (centres undefined), the inhibition in test [1] was determined as 14%. Same read-out and setting: the result for `CN(C)CCN[C@H](CN(C)S(=O)(=O)c1cc(C(F)(F)F)cc(C(F)(F)F)c1)c1ccccc1` reads 0%. In test [2], `CN(C)CCN[C@@H](C(=O)NCc1cc(C(F)(F)F)cc(C(F)(F)F)c1)c1cccs1` showed a negative-log IC50 (pIC50) of 6.06. Turning to `COc1ccc([C@H](NCCN(C)C)C(=O)NCc2cc(C(F)(F)F)cc(C(F)(F)F)c2)cc1`, in test [1], the inhibition was 47%. The same measure, in the same setting: the result for `CN(C)CCN[C@H](C(=O)NCc1cc(C(F)(F)F)cc(C(F)(F)F)c1)C1CCCCC1` reads 9%.

The molecule `O=C(NCc1cc(C(F)(F)F)cc(C(F)(F)F)c1)[C@@H](NCCN1CCCCC1)c1ccc(F)cc1` showed a pIC50 in test [2] of 6.76. As to `Cc1cc(C)cc(CNC(=O)[C@@H](NCCN(C)C)c2ccccc2)c1`, in test [1], the inhibition is 0%. Usually pKi stands for the negative decadic logarithm of the Ki, by convention in mol/L. In test [3], `O=C(O)c1cc2cc(O)ccc2n1Cc1ccc(Cl)c(Cl)c1` showed a pIC50 of 7.22. Moreover, the negative logarithm of the Ki (pKi) in test [2] was 7.54. On to `CN(C)CCN[C@H](C(=O)NCc1cccc(C(F)(F)F)c1)c1ccccc1`, for which, in test [1], the inhibition turned out to be 5%. `CN(C)CCNC(C(=O)NCc1cc(C(F)(F)F)cc(C(F)(F)F)c1)c1ccccc1` (centres undefined): the pIC50 in test [2] is 5.83.

For `Cc1ccc2c(c1)C1(CCN(CCc3coc(-c4ccc(F)cc4)n3)CC1)OC(=O)N2`, the pIC50 in test [3] was 6.00; in test [2], 7.49.

In the case of `O=C(NC(=O)c1ccc2nccnc2c1)Nc1cccc(-c2ccccc2)c1`, the pIC50 in test [3] was 7.22. In the case of `CN(C)CCNC(C(=O)NCc1cc(C(F)(F)F)cc(C(F)(F)F)c1)c1ccc(F)c(F)c1` (centres undefined), in test [1], the inhibition was 33%.

In turn, `O=C(NCc1cc(C(F)(F)F)cc(C(F)(F)F)c1)[C@@H](NCCN1CCCCC1)c1ccccc1` showed a pIC50 in test [2] of 6.66.

In turn, `CN(C)CCN[C@H](C(=O)NCc1cc(C(F)(F)F)cc(C(F)(F)F)c1)c1ccsc1` gave a pIC50 in test [2] of 6.37. The molecule `CC(=O)N(Cc1cc(C(F)(F)F)cc(C(F)(F)F)c1)C[C@@H](NCCN(C)C)c1ccccc1` registered an inhibition in test [1] of 4%.

In the case of `CN(C)CCNC(C(=O)NCc1cc(C(F)(F)F)cc(C(F)(F)F)c1)c1ccc(Br)cc1` (centres undefined), in test [1], the inhibition stood at 25%. `CN(C)CCN[C@H](C(=O)NCc1cc(C(F)(F)F)cc(C(F)(F)F)c1)c1ccccc1` gave a pIC50 in test [2] of 6.00.

Consider `CN(C)CCN[C@H](CN(Cc1cc(C(F)(F)F)cc(C(F)(F)F)c1)S(C)(=O)=O)c1ccccc1`, for which the inhibition in test [1] was 0%. In turn, `CC1CCN(CCN[C@H](C(=O)NCc2cc(C(F)(F)F)cc(C(F)(F)F)c2)c2ccccc2)CC1` had a pIC50 in test [2] of 6.12. The same measure, in the same setting: next, `CCN(CC)CCNC(C(=O)NCc1cc(C(F)(F)F)cc(C(F)(F)F)c1)c1ccccc1` (centres undefined): 6.17. `CN(C)CCN[C@H](C(=O)NCc1cc(C(F)(F)F)cc(C(F)(F)F)c1)c1ccc(F)cc1`: the values for the pIC50 in test [4] and in test [2] were 6.19 and 6.11, respectively. As for `CN(C)CCN[C@H](CNS(=O)(=O)c1cc(C(F)(F)F)cc(C(F)(F)F)c1)c1ccccc1`, the inhibition in test [1] was 0%. In test [1], `COCCNC(C(=O)NCc1cc(C(F)(F)F)cc(C(F)(F)F)c1)c1ccccc1` (centres undefined) had an inhibition of 0%.

In test [2], `O=C(NCc1cc(C(F)(F)F)cc(C(F)(F)F)c1)[C@@H](NCCN1CCC(c2ccccc2)CC1)c1ccccc1` had a pIC50 of 6.09. Still for that read-out and setting: next, `CC1CCCCN1CCN[C@H](C(=O)NCc1cc(C(F)(F)F)cc(C(F)(F)F)c1)c1ccccc1` (some centres undefined): 6.08; `Nc1ccc(C(F)(F)F)cc1C(=O)NCC(=O)NCC1CCN(Cc2ccc(Cl)cc2)CC1`: 6.70. Consider `CN(C)CCNCC(=O)NCc1cc(C(F)(F)F)cc(C(F)(F)F)c1`, for which the inhibition in test [1] turned out to be 0%. `O=C(/C=C/c1ccc(Cl)c(Cl)c1)NCCCCCN1CCC(c2c[nH]c3ccc(O)cc23)CC1` had a Kb in test [3] of 25 nM. In test [1], `CN(C)CCN[C@H](C(=O)NCc1ccc(C(F)(F)F)cc1)c1ccccc1` displayed an inhibition of 7%. Still for that read-out and setting: next, `CN(C)CCN[C@H](C(=O)N(C)Cc1cc(C(F)(F)F)cc(C(F)(F)F)c1)c1ccccc1`: 20%. In test [2], `O=C(NCc1cc(C(F)(F)F)cc(C(F)(F)F)c1)C(NCCN1CCOCC1)c1ccccc1` (centres undefined) showed a pIC50 of 6.24. In test [2], `O=C(NCc1cc(C(F)(F)F)cc(C(F)(F)F)c1)C(NCCN1CCCCC1)c1ccccc1` (centres undefined) showed a negative-log IC50 (pIC50) of 6.47. In test [1], `CN(C)CCN[C@H](C(=O)NCc1ccccc1C(F)(F)F)c1ccccc1` returned an inhibition of 1%.

Molecule `CC(NC(=O)[C@@H](NCCN(C)C)c1ccccc1)c1cc(C(F)(F)F)cc(C(F)(F)F)c1` (some centres undefined) registered an inhibition in test [1] of 28%.

In test [2], `CN(C)CCNC(C(=O)NCc1cc(C(F)(F)F)cc(C(F)(F)F)c1)c1ccco1` (centres undefined) showed a negative-log IC50 (pIC50) of 6.23.

As to `O=C(NCc1cc(C(F)(F)F)cc(C(F)(F)F)c1)[C@@H](NCCN1CCCCCC1)c1ccccc1`, the pIC50 in test [2] is 6.40.
